Data published in ChEMBL document CHEMBL1759875, “Synthesis and biological evaluation of 1-[2-cyano-3,12-dioxooleana-1,9(11)-dien-28-oyl]-4-ethynylimidazole. A novel and highly potent anti-inflammatory and cytoprotective agent” (Bioorg Med Chem Lett, 2011).
pIC50: −log10 of the molar value. Calls of active or inactive are those of the source. The calls are words filed in the database; no cut-off is given here.

Assays:
RAW264.7 = assay: Inhibition of NO production in INFgamma-stimulated mouse RAW264.7 cells measured after 24 hrs by Griess reaction method; format: functional, cell-based; settings: RAW264.7, 24 h
In short: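 RAW 264.7 mouse macrophages were seeded at 30,000 cells/well in triplicate. The next day they were pre-treated for 2 h with DMSO or compound (0–200 nM), then stimulated with IFN-γ for 24 h. Medium NO was measured by Griess reagent and viability by WST-1. IC₅₀ came from suppression of IFN-γ-induced NO normalized to viability.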

[1] = target: NAD(P)H dehydrogenase [quinone] 1 (Mus musculus) (UniProt Q64669); assay: Induction of NQO1 activity in mouse Hepa-1c1c7 cells assessed as concentration require to double the specific enzyme activity after 48 hrs; format: cell-based
Chain of NAD(P)H dehydrogenase [quinone] 1 (Mus musculus) (Q64669 whole entry): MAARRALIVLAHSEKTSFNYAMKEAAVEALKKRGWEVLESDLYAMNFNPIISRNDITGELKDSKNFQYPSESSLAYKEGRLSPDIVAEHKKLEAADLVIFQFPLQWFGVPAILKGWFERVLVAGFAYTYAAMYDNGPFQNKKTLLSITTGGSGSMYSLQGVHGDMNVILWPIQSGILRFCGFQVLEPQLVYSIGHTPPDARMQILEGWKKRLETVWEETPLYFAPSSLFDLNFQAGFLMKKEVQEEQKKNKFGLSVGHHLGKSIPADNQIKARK
In short: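 Hepa1c1c7 murine hepatoma cells were seeded at 10,000 cells/well and grown 24 h, then exposed to serial dilutions for 48 h. NQO1 specific enzyme activity was measured, and potency was taken as the concentration that doubles it (CD). Each concentration used eight replicate wells; SD was 5–10%.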

[2] = target: T1, Heme oxygenase 1 (Mus musculus) (UniProt P14901); assay: Induction of HO1 activity in mouse RAW264.7 cells at 30 to 100 nM after 16 hrs; format: cell-based
T1 sequence (whole entry): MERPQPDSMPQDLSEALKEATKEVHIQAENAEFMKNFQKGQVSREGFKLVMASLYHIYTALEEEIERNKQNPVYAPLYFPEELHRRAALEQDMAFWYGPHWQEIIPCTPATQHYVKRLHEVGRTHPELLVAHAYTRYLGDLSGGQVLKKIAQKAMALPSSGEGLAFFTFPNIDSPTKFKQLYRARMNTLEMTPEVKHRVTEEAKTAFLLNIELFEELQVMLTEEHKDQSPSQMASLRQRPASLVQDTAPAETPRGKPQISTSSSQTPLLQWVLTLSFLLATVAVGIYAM
In short: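 RAW 264.7 mouse macrophages were plated at 100,000 cells/well and treated the next day with DMSO or compound for 16 h (overnight). Cells were harvested in tricine sample buffer with b-ME. Lysates were run on SDS–PAGE and immunoblotted for HO-1, with GAPDH as the reference protein.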

[3] = Stability of the compound at 4 degC; format: physicochemical

For `CC#Cc1nc(C)cn1C(=O)[C@]12CCC(C)(C)C[C@H]1[C@H]1C(=O)C=C3[C@@]4(C)C=C(C#N)C(=O)C(C)(C)[C@@H]4CC[C@@]3(C)[C@]1(C)CC2`, the pIC50 (RAW264.7) was 8.70, the CD [1] was 0.4 nM and the Activity [2] was “Active”. It also gave a Stability [3] of 3 yr.

In the case of `C#Cc1nccn1C(=O)[C@]12CCC(C)(C)C[C@H]1[C@H]1C(=O)C=C3[C@@]4(C)C=C(C#N)C(=O)C(C)(C)[C@@H]4CC[C@@]3(C)[C@]1(C)CC2`, the pIC50 (RAW264.7) was 8.64, the CD [1] was 0.9 nM and the Activity [2] was “Active”. For the same compound, the Stability [3] was 3 yr.

Work on `CC1(C)CC[C@]2(C(=O)n3cnc(C#Cc4ccccc4)c3)CC[C@]3(C)[C@H](C(=O)C=C4[C@@]5(C)C=C(C#N)C(=O)C(C)(C)[C@@H]5CC[C@]43C)[C@@H]2C1` yielded a pIC50 (RAW264.7) of 8.11.

For `CC1(C)CC[C@]2(C(=O)n3ccnc3C#Cc3ccccc3)CC[C@]3(C)[C@H](C(=O)C=C4[C@@]5(C)C=C(C#N)C(=O)C(C)(C)[C@@H]5CC[C@]43C)[C@@H]2C1`, the pIC50 (RAW264.7) was 8.40, the CD [1] was 1.2 nM and the Activity [2] was “Active”. The Stability [3] was 3 yr.

In the case of `CC1(C)CC[C@]2(C(=O)n3ccnc3)CC[C@]3(C)[C@H](C(=O)C=C4[C@@]5(C)C=C(C#N)C(=O)C(C)(C)[C@@H]5CC[C@]43C)[C@@H]2C1`, the pIC50 (RAW264.7) was 9.22, the CD [1] was 0.2 nM and the Stability [3] was 1 yr.

For `C#Cc1cn(C(=O)[C@]23CCC(C)(C)C[C@H]2[C@H]2C(=O)C=C4[C@@]5(C)C=C(C#N)C(=O)C(C)(C)[C@@H]5CC[C@@]4(C)[C@]2(C)CC3)cn1`, the pIC50 (RAW264.7) was 8.85, the CD [1] was 0.4 nM and the Activity [2] was “Active”. For the same compound, the Stability [3] was 3 yr.

For `CC1(C)CC[C@]2(C(=O)O)CC[C@]3(C)[C@H](C(=O)C=C4[C@@]5(C)C=C(C#N)C(=O)C(C)(C)[C@@H]5CC[C@]43C)[C@@H]2C1` [BARDOXOLONE], the pIC50 (RAW264.7) was 7.96 and the CD [1] was 3 nM.
